Assay results reported in ChEMBL document CHEMBL4706701, “Synthesis and biological activity of selenopsammaplin A and its analogues as antitumor agents with DOT1L inhibitory activity” (Bioorg Med Chem, 2021).
Calls of active or inactive are those of the source. The rule behind the calls is not given here.

Columns and labels:
[1] = tested on: A549; assay: Cytotoxicity against human A549 cells assessed as reduction in cell viability by SRB assay; assay type: functional, cell-based
Method in brief: (§1)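 Cells seeded in 96-well plates and exposed to compounds for the stated times. Zero-day controls were incubated 30 min. Cells were fixed and stained with 0.4% SRB in 1% acetic acid, and bound dye was dissolved in 10 mM Tris (pH 10.0). A515 was read, and IC50 was calculated by non-linear regression.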

[2] = tested on: SNU-638; assay: Cytotoxicity against human SNU-638 cells assessed as reduction in cell viability by SRB assay; assay type: functional, cell-based; method in brief: as §1
[3] = tested on: SK-HEP1; assay: Cytotoxicity against human SK-HEP1 cells assessed as reduction in cell viability by SRB assay; assay type: functional, cell-based; method in brief: as §1
[4] = tested on: HCT-116; assay: Cytotoxicity against human HCT-116 cells assessed as reduction in cell viability by SRB assay; assay type: functional, cell-based; method in brief: as §1
[5] = tested on: MDA-MB-231; assay: Cytotoxicity against human MDA-MB-231 cells assessed as reduction in cell viability by SRB assay; assay type: functional, cell-based; method in brief: as §1
[6] = target: Histone-lysine N-methyltransferase, H3 lysine-79 specific (Homo sapiens) (UniProt Q8TEK3); assay: Inhibition of DOT1L in human MDA-MB-231 cells assessed as down regulation of H3K79me2 expression at 200 nM by Western blot analysis; assay type: cell-based
Sequence of Histone-lysine N-methyltransferase, H3 lysine-79 specific (Homo sapiens) (Q8TEK3 whole entry, looked up, the tested form may be a part): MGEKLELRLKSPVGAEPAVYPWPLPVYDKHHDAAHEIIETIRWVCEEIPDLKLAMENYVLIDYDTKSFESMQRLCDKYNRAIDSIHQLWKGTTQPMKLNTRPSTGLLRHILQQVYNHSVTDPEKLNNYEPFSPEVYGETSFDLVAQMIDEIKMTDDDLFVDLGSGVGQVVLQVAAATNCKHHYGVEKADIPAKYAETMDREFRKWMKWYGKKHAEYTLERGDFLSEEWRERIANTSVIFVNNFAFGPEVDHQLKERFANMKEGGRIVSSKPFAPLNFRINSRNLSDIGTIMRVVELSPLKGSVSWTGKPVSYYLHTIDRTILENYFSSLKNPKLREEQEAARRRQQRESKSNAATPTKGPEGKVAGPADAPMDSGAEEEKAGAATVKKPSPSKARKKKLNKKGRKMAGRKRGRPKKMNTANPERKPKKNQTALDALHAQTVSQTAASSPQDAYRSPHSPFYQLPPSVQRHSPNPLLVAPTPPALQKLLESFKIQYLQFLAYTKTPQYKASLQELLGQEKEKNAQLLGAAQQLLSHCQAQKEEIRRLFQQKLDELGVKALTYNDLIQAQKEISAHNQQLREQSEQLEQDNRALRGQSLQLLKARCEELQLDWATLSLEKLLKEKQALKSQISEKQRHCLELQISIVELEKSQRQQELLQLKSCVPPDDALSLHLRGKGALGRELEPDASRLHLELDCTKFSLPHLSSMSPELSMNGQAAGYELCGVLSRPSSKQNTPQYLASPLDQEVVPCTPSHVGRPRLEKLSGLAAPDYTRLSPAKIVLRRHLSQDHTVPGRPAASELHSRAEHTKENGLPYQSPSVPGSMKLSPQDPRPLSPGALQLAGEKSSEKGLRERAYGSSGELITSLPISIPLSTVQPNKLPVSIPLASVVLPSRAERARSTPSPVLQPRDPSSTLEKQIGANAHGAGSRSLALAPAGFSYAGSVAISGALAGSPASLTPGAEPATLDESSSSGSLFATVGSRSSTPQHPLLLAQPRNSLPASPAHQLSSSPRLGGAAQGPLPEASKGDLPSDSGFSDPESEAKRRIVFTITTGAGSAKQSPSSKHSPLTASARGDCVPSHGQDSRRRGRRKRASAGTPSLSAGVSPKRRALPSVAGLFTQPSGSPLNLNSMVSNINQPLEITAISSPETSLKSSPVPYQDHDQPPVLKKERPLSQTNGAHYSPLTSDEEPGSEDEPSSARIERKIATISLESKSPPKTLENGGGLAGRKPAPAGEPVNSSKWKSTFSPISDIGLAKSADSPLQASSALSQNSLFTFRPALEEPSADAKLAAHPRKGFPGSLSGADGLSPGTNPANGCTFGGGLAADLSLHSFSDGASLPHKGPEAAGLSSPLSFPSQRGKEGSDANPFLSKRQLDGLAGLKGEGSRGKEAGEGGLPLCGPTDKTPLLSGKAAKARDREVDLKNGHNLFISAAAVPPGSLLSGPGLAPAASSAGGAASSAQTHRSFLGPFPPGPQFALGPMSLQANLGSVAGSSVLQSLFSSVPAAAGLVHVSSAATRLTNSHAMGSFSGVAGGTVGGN
Method in brief: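 MDA-MB-231 lysates were made in 2× SDS sample buffer with vanadate and fluoride. 5-20 μg protein was run on 8–15% SDS-PAGE and blotted to PVDF. Membranes were blocked in 5% BSA, probed for H3K79me2 with total histone H3, and detected by ECL. Mean ± SD (n = 3), representative of three separate experiments.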

[7] = target: Histone-lysine N-methyltransferase, H3 lysine-79 specific (Homo sapiens) (UniProt Q8TEK3); assay: Inhibition of DOT1L in human MDA-MB-231 cells assessed as effect on H3K27 methylation at 200 nM by Western blot analysis; assay type: cell-based
Method in brief: (§2)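 MDA-MB-231 cell lysates in 2× SDS buffer, protein by BCA; 5–20 μg on 8–15% SDS-PAGE, transferred to PVDF, BSA-blocked and probed with antibodies to H3K4me2, H3K27me2, H3K36me2, H3K79me2 and total histone H3; ECL detection. Mean ± SD (n = 3), three separate experiments.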

[8] = target: Histone-lysine N-methyltransferase, H3 lysine-79 specific (Homo sapiens) (UniProt Q8TEK3); assay: Inhibition of DOT1L in human MDA-MB-231 cells assessed as effect on histone H3 methylation at 200 nM by Western blot analysis; assay type: cell-based; method in brief: as §2
[9] = target: Histone-lysine N-methyltransferase, H3 lysine-79 specific (Homo sapiens) (UniProt Q8TEK3); assay: Inhibition of human N-terminal GST-tagged DOT1L (2 to 416 residues) expressed in Escherichia coli at 200 nM using DOT1L substrate measured after 2 hrs in presence of SAM by ELISA
Method in brief: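 Cell-free DOT1L enzyme activity assay using 500 ng DOT1L per well. Compound was incubated 2 h before read-out. EPZ-5676 (100 nM) was the positive control. Mean ± SD (n = 3), representative of three separate experiments.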

[10] = target: Histone-lysine N-methyltransferase, H3 lysine-79 specific (Homo sapiens) (UniProt Q8TEK3); assay: Inhibition of DOT1L in human MDA-MB-231 cells assessed as effect on H3K36 methylation at 200 nM by Western blot analysis; assay type: cell-based; method in brief: as §2
[11] = tested on: MDA-MB-231; assay: Antiinvasive activity in human MDA-MB-231 cells assessed as reduction in cell invasion through matrigel-coated chamber at 400 nM after 24 hrs by diff-quik staining based microscopic analysis; assay type: functional
Method in brief: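 MDA-MB-231 cells pretreated with compound (50–400 nM) for 24 h, harvested into serum-free medium and plated at 0.5–1 × 10⁶ cells/chamber on transwell inserts (8 μm pores) coated with type I collagen and 1:20 Matrigel/PBS; 30% FBS medium as chemoattractant below. After 24 h, invaded cells fixed, Diff-Quik stained, counted in 5 random fields at 200×; three separate experiments.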

[12] = tested on: MDA-MB-231; assay: Antimigratory activity in human MDA-MB-231 cells assessed as suppression of wound closure at 400 nM after 24 hrs by microscopic analysis; assay type: functional, cell-based
Method in brief: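 MDA-MB-231 monolayers at 80–90% confluence scratched with a pipette tip, washed with PBS, then kept 24 h in medium with 1% FBS plus compound at various concentrations. Wounds photographed at 0 and 24 h; area measured by image analysis and expressed as wound healing (%) relative to the 0 h area. Mean ± SD (n = 3), three separate experiments.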

[13] = target: Histone-lysine N-methyltransferase, H3 lysine-79 specific (Homo sapiens) (UniProt Q8TEK3); assay: Inhibition of DOT1L in human MDA-MB-231 cells assessed as effect on H3K4 methylation at 200 nM by Western blot analysis; assay type: cell-based; method in brief: as §2
[14] = Toxicity in human MDA-MB-231 cells xenografted BALB/c nu mouse assessed as body weight loss at 5 mg/kg, ip administered thrice per week for 38 days measured once per week during compound dosing; assay type: organism-based; conditions: in vivo, 912 h, time 38 day
Method in brief: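 Female BALB/c-nu mice (5–6 wk) given 1 × 10⁷ luciferase-expressing MDA-MB-231 cells in 50:50 DMEM/Matrigel into the fourth fat pad; randomized after 10 days (six per group). Dosed ip in EtOH/Cremophor/saline (5:5:90) three times weekly for 38 days. Tumor L, W, H measured by caliper, volume = LWH/2; body weight weekly; tumors excised and weighed at termination.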

[15] = Selectivity ratio of IC50 for human MCF-10A cells to IC50 for human A549 cells; assay type: toxicity; conditions: MCF-10A cells versus A549 cells, read-out: Ratio IC50
[16] = tested on: MCF-10A; assay: Cytotoxicity against human MCF-10A cells assessed as reduction in cell viability by SRB assay; assay type: cell-based; method in brief: as §1
[17] = Selectivity ratio of IC50 for human MCF-10A cells to IC50 for human MDA-MB-231 cells; assay type: toxicity; conditions: MCF-10A cells versus MDA-MB-231 cells, read-out: Ratio IC50
[18] = Selectivity ratio of IC50 for human MCF-10A cells to IC50 for human SK-HEP1 cells
Method in brief: (§3)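 Cytotoxicity by SRB assay: cells seeded in 96-well plates and treated with compounds; fixed, stained with 0.4% SRB in 1% acetic acid, dye dissolved in 10 mM Tris (pH 10.0), absorbance read at 515 nm. IC50 by non-linear regression, means of at least three experiments; ratio of MCF10A IC50 to cancer-line IC50.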

[19] = Selectivity ratio of IC50 for human MCF-10A cells to IC50 for human HCT-116 cells; assay type: toxicity; conditions: MCF-10A cells versus HCT-116 cells, read-out: Ratio IC50
[20] = Selectivity ratio of IC50 for human MCF-10A cells to IC50 for human SNU-638 cells; method in brief: as §3

Structure (SMILES)	IC50 [1] [nM]	IC50 [2] [nM]	IC50 [3] [nM]	IC50 [4] [nM]	IC50 [5] [nM]	H3K79me2 downregulation (active/not active) [6]	inhibition [9]	other results
O=C(NCC[Se][Se]CCNC(=O)/C(Cc1ccc(Cl)c(Cl)c1)=N/O)/C(Cc1ccc(Cl)c(Cl)c1)=N/O	280	180	320	520	250	Active		
O=C(NCC[Se][Se]CCNC(=O)/C(Cc1ccc(Cl)cc1)=N/O)/C(Cc1ccc(Cl)cc1)=N/O	250	220	330	280	330	Active		
O=C(NCC[Se][Se]CCNC(=O)/C(Cc1ccc(F)cc1)=N/O)/C(Cc1ccc(F)cc1)=N/O	100	70	140	110	130			
O=C(NCCSSCCNC(=O)/C(Cc1ccc(O)c(Br)c1)=N/O)/C(Cc1ccc(O)c(Br)c1)=N/O [PSAMMAPLIN A]	1760	560	1290	610	1310		inactive	inhibition [7]: inactive; inhibition [8]: inactive; inhibition [10]: inactive; Activity [11]: inactive; Activity [12]: inactive; inhibition [13]: inactive
CCOc1ccc(C/C(=N\O)C(=O)NCC[Se][Se]CCNC(=O)/C(Cc2ccc(OCC)cc2)=N/O)cc1	50	30	180	70	200	Active	Active	
O=C(NCC[Se][Se]CCNC(=O)/C(Cc1ccc(Br)cc1)=N/O)/C(Cc1ccc(Br)cc1)=N/O	310	150	310	170	390	Active		
CC(C)(C)c1ccc(C/C(=N\O)C(=O)NCC[Se][Se]CCNC(=O)/C(Cc2ccc(C(C)(C)C)cc2)=N/O)cc1	100	280	190	130	100	Active	Active	
O=C(NCC[Se][Se]CCNC(=O)/C(Cc1ccc([N+](=O)[O-])cc1)=N/O)/C(Cc1ccc([N+](=O)[O-])cc1)=N/O	90	60	170	90	90	Active	Active	
O=C(NCC[Se][Se]CCNC(=O)/C(Cc1ccc(O)c(F)c1)=N/O)/C(Cc1ccc(O)c(F)c1)=N/O	20	20	130	10	190	Active	Active	
O=C(NCC[Se][Se]CCNC(=O)/C(Cc1ccc(O)c(Cl)c1)=N/O)/C(Cc1ccc(O)c(Cl)c1)=N/O	20	10	110	10	170	Active	Active	
O=C(NCC[Se][Se]CCNC(=O)/C(Cc1ccc(F)c(F)c1)=N/O)/C(Cc1ccc(F)c(F)c1)=N/O	330	50	270	180	420	Active		
O=C(NCC[Se][Se]CCNC(=O)/C(Cc1ccc2ccccc2c1)=N/O)/C(Cc1ccc2ccccc2c1)=N/O	380	270	170	120	190	inactive		
CC(=O)O[C@H]1C(=O)[C@@]2(C)[C@H]([C@H](OC(=O)c3ccccc3)[C@]3(O)C[C@H](OC(=O)[C@H](O)[C@@H](NC(=O)c4ccccc4)c4ccccc4)C(C)=C1C3(C)C)[C@]1(OC(C)=O)CO[C@@H]1C[C@@H]2O [PACLITAXEL]								Activity [14]: Toxic
O=C(NCC[Se][Se]CCNC(=O)/C(Cc1ccc(O)c(Br)c1)=N/O)/C(Cc1ccc(O)c(Br)c1)=N/O	30	20	210	10	160	Active	Active	selectivity ratio [15]: > 100; IC50 [16]: 16100 nM; selectivity ratio [17]: > 100; Ratio IC50 [18]: 77; selectivity ratio [19]: > 100; Ratio IC50 [20]: >100
O=C(NCC[Se][Se]CCNC(=O)/C(Cc1ccc(OCc2ccccc2)cc1)=N/O)/C(Cc1ccc(OCc2ccccc2)cc1)=N/O	140	410	280	100	140	Active	Active	
COc1cc([C@@H]2c3cc4c(cc3[C@@H](O[C@@H]3O[C@@H]5CO[C@@H](C)O[C@H]5[C@H](O)[C@H]3O)[C@H]3COC(=O)[C@H]23)OCO4)cc(OC)c1O [ETOPOSIDE]		200	400	1200	8700			
